Data from ChEMBL document CHEMBL1155825, “Potent and selective antiplasmodial activity of the cyanobacterial alkaloid nostocarboline and its dimers” (Bioorg Med Chem Lett, 2008).

Key:
[1] = test system: Trypanosoma brucei rhodesiense; assay: Antiparasitic activity against Trypanosoma brucei rhodesiense STIB900; assay type: functional, organism-based
Trypanosoma cruzi = assay: Antiparasitic activity against Trypanosoma cruzi Tulahuen C2C4; assay type: functional, organism-based
Leishmania donovani = assay: Antiparasitic activity against Leishmania donovani […]; assay type: functional, organism-based
Summary of the method: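 Leishmania donovani MHOM-ET-67/L82 tested as axenic amastigotes; IC50 determined.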

Plasmodium falciparum = assay: Antiparasitic activity against Plasmodium falciparum K1; assay type: functional, organism-based
L6 = assay: Cytotoxicity against rat L6 cells; assay type: cell-based
Summary of the method: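 Cytotoxicity was measured on rat skeletal myoblast L6 cells, with the IC50 as read-out.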

[2] = Selectivity index, ratio of IC50 for rat L6 cells to IC50 for Plasmodium falciparum K1; assay type: toxicity, cell-based; conditions: rat L6 cells (cytotoxicity) versus Plasmodium falciparum K1, read-out: Ratio IC50

Structure (SMILES)	IC50 [1]	IC50 (Trypanosoma cruzi)	IC50 (Leishmania donovani)	IC50 (Plasmodium falciparum)	IC50 (L6)	selectivity ratio [2]
Clc1ccc2[nH]c3c[n+](CC#CC[n+]4ccc5c(c4)[nH]c4ccc(Cl)cc45)ccc3c2c1	6400 nM	10.6 µM	34.7 µM	738 nM	28.5 µM	39
Clc1ccc2[nH]c3c[n+](CCCCCC[n+]4ccc5c(c4)[nH]c4ccc(Cl)cc45)ccc3c2c1	1200 nM	36.2 µM	6.6 µM	20 nM	36.2 µM	1810
Clc1ccc2[nH]c3c[n+](Cc4ccc(-c5ccc(C[n+]6ccc7c(c6)[nH]c6ccc(Cl)cc67)cc5)cc4)ccc3c2c1	2500 nM	> 45.7 µM	68.4 µM	56 nM	23 µM	408
O=C(O)c1cn(C2CC2)c2cc(N3CCN(Cc4ccc(C[n+]5ccc6c(c5)[nH]c5ccc(Cl)cc56)cc4)CC3)c(F)cc2c1=O	92500 nM	> 44.6 µM	61.6 µM	> 7400 nM	121 µM	–
Clc1ccc2[nH]c3c[n+](CCOCC[n+]4ccc5c(c4)[nH]c4ccc(Cl)cc45)ccc3c2c1	1200 nM	51.1 µM	8.6 µM	18 nM	47.9 µM	2620
Clc1ccc2[nH]c3c[n+](Cc4cccc(C[n+]5ccc6c(c5)[nH]c5ccc(Cl)cc56)c4)ccc3c2c1	1200 nM	5.9 µM	0.2 µM	121 nM	3.8 µM	32
C[n+]1ccc2c(c1)[nH]c1ccc(Cl)cc12 [NOSTOCARBOLINE]	70500 nM	> 87.1 µM	34.3 µM	194 nM	121 µM	622

Continued, in another order:

IC50 [1]	IC50 (Trypanosoma cruzi)	IC50 (Leishmania donovani)	IC50 (Plasmodium falciparum)	Structure (SMILES)	IC50 (L6)	selectivity ratio [2]
1200 nM	10 µM	0.6 µM	23 nM	Clc1ccc2[nH]c3c[n+](CCCCCCCCCCCC[n+]4ccc5c(c4)[nH]c4ccc(Cl)cc45)ccc3c2c1	4.3 µM	186
1000 nM	> 51.7 µM	19.9 µM	223 nM	Clc1ccc2[nH]c3c[n+](Cc4ccc(C[n+]5ccc6c(c5)[nH]c5ccc(Cl)cc56)cc4)ccc3c2c1	17.4 µM	78
1100 nM	> 56.6 µM	9.6 µM	113 nM	Clc1ccc2[nH]c3c[n+](C/C=C\C[n+]4ccc5c(c4)[nH]c4ccc(Cl)cc45)ccc3c2c1	61.1 µM	540
900 nM	31.4 µM	2.3 µM	18 nM	Clc1ccc2[nH]c3c[n+](CCCCCCCC[n+]4ccc5c(c4)[nH]c4ccc(Cl)cc45)ccc3c2c1	7.5 µM	423
1100 nM	36.6 µM	0.9 µM	14 nM	Clc1ccc2[nH]c3c[n+](CCCCCCCCCC[n+]4ccc5c(c4)[nH]c4ccc(Cl)cc45)ccc3c2c1	8.2 µM	575
